Source: the M2OR odorant receptor database

Assays:
Conditions in all cases: stereoisomer not certain
O10Q1 Q10R E12D = test system: O10Q1 Q10R E12D
Procedure, shortened: (§1)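 Each receptor–molecule pair is labelled responsive or non-responsive (inactive) according to whether the original authors judged the measured signal statistically different from baseline. The data were taken from the main text and supplementary material of published papers and checked for typos and inconsistencies. Assay methods differed by source, with transient luciferase assays in mammalian cell lines being common.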

O10R2 I170L = test system: O10R2 I170L
Sequence of O10R2 I170L (as listed by the source, stated change not applied): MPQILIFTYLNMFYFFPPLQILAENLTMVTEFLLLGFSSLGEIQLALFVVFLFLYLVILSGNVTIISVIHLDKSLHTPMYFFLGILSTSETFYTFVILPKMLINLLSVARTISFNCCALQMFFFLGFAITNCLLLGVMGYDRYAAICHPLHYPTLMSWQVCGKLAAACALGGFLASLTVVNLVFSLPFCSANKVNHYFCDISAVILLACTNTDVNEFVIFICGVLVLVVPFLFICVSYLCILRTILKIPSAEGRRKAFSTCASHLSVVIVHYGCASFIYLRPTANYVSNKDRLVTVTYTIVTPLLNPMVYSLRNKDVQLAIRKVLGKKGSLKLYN
Procedure, shortened: as §1

O10T2 I137M = test system: O10T2 I137M
Sequence of O10T2 I137M (as listed by the source, stated change not applied): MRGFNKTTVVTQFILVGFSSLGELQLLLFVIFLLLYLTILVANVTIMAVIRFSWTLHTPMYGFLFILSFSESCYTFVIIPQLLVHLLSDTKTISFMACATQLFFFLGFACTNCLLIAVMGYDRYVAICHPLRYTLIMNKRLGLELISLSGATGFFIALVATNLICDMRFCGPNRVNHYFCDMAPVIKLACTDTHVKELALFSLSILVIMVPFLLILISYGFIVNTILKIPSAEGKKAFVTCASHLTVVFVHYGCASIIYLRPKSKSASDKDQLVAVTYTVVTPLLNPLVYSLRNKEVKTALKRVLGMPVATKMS
Procedure, shortened: as §1

O10V1 Q123R = test system: O10V1 Q123R
Sequence of O10V1 Q123R (as listed by the source, stated change not applied): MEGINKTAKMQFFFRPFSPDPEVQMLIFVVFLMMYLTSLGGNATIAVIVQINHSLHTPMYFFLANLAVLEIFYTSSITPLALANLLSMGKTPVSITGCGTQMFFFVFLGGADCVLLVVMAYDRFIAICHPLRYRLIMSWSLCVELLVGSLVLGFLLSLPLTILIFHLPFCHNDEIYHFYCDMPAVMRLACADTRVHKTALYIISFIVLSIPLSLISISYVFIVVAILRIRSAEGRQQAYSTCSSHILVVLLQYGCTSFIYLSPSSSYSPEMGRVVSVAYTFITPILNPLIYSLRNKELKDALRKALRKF
Procedure, shortened: as §1

O10X1 N4T R181S = test system: O10X1 N4T R181S
Procedure, shortened: as §1

O11G2 F3I I99N V116I = test system: O11G2 F3I I99N V116I
Procedure, shortened: as §1

O11H1 M240V = test system: O11H1 M240V
Sequence of O11H1 M240V (as listed by the source, stated change not applied): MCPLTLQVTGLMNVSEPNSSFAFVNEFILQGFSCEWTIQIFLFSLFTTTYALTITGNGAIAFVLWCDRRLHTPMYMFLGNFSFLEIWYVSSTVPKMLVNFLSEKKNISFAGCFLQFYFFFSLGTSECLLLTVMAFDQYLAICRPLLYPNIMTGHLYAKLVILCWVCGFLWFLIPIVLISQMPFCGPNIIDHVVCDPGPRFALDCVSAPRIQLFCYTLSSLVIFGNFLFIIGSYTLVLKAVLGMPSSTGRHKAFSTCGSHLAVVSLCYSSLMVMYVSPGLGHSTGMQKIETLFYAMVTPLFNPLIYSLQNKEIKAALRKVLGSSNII
Procedure, shortened: as §1

O11H6 I107T = test system: O11H6 I107T
Sequence of O11H6 I107T (as listed by the source, stated change not applied): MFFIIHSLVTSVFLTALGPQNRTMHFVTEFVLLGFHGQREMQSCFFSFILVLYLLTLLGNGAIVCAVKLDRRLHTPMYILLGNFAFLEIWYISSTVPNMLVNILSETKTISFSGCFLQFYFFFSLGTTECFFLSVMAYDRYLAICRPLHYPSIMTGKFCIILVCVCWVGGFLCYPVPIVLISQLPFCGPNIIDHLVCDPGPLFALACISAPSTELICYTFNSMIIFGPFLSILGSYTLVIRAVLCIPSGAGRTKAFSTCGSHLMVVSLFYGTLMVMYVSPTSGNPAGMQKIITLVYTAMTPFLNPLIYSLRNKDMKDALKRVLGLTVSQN
Procedure, shortened: as §1

O11HC C156Y V240M = test system: O11HC C156Y V240M
Procedure, shortened: as §1

O12D2 S104F = test system: O12D2 S104F
Sequence of O12D2 S104F (as listed by the source, stated change not applied): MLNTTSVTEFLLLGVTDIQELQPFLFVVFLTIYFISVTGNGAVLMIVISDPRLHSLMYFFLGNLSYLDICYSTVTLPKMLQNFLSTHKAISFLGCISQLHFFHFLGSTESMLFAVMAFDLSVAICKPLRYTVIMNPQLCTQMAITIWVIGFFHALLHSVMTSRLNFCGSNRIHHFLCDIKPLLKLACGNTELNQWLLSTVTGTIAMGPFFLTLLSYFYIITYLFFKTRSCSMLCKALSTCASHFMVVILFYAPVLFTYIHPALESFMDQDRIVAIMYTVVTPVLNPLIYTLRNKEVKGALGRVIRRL
Procedure, shortened: as §1

O13C2 H6Q = test system: O13C2 H6Q
Sequence of O13C2 H6Q (as listed by the source): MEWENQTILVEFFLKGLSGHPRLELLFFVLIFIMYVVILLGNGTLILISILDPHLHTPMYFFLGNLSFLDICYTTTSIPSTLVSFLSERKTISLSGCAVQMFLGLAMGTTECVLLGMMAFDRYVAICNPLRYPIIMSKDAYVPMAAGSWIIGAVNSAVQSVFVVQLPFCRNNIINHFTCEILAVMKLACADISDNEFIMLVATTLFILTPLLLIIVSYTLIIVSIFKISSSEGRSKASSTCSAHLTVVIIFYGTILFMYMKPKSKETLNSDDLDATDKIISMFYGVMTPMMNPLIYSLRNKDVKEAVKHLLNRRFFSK
Procedure, shortened: as §1

O13C8 A19D = test system: O13C8 A19D
Sequence of O13C8 A19D (as listed by the source, stated change not applied): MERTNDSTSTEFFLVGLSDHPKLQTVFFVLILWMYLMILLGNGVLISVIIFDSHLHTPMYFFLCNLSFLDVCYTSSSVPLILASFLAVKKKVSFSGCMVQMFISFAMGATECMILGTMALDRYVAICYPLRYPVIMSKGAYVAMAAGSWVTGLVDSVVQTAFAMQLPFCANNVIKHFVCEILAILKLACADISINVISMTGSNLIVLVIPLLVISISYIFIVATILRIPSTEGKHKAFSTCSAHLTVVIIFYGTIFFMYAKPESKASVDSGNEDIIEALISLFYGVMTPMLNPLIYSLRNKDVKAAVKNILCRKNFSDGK
Procedure, shortened: as §1

O13C9 H17L V19G L23H = test system: O13C9 H17L V19G L23H
Procedure, shortened: as §1

O13C9 Q6H = test system: O13C9 Q6H
Sequence of O13C9 Q6H (as listed by the source): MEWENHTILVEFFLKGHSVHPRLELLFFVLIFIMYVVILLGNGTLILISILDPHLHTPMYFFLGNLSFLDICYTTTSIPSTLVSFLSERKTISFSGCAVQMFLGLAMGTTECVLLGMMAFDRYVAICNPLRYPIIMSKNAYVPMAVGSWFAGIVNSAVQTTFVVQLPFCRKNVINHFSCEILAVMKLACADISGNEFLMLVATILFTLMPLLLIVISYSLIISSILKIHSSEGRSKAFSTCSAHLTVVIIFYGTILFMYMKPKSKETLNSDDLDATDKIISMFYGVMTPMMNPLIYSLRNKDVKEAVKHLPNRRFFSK
Procedure, shortened: as §1

O13F1 F18S T254M = test system: O13F1 F18S T254M
Procedure, shortened: as §1

O13F1 F18S = test system: O13F1 F18S
Sequence of O13F1 F18S (as listed by the source, stated change not applied): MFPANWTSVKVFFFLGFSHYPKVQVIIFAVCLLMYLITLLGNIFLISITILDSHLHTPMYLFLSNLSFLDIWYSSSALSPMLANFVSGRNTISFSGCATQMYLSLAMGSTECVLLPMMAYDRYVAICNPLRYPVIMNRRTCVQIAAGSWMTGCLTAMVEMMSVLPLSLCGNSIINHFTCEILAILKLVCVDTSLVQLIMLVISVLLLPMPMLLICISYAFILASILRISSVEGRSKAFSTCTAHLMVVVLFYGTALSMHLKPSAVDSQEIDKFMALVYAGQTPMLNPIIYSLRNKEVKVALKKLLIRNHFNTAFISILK
Procedure, shortened: as §1

O13G1 K46I M146L = test system: O13G1 K46I M146L
Procedure, shortened: as §1

O13G1 = test system: O13G1
Sequence of O13G1 (as listed by the source): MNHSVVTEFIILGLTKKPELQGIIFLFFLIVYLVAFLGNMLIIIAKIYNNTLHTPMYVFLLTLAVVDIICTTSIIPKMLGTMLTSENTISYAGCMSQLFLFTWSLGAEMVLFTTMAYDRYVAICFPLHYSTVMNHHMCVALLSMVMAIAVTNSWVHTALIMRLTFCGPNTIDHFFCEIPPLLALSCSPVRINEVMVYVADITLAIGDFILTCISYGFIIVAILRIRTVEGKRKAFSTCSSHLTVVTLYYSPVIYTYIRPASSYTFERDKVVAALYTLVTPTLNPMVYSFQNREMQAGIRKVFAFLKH
Procedure, shortened: as §1

O13H1 Y266S = test system: O13H1 Y266S
Sequence of O13H1 Y266S (as listed by the source, stated change not applied): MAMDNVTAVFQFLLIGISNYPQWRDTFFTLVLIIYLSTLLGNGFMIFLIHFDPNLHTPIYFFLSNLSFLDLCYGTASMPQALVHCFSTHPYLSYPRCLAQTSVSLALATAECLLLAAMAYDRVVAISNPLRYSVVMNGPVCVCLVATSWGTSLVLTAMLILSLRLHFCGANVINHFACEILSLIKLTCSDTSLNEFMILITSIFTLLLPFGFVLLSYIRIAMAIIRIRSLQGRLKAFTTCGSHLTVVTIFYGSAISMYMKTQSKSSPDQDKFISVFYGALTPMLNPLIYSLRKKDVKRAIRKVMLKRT
Procedure, shortened: as §1

O13J1 = test system: O13J1
Sequence of O13J1 (as listed by the source): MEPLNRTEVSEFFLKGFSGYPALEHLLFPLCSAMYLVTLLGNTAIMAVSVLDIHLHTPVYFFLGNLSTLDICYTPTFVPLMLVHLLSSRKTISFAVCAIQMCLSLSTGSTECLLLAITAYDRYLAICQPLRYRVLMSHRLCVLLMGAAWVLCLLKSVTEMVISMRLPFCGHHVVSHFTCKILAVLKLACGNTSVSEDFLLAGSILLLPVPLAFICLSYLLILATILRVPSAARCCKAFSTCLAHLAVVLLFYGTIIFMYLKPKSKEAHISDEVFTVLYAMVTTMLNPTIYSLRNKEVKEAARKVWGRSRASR
Procedure, shortened: as §1

Measured: odorant receptor agonist call;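 also: active if original authors judged signal statistically different from baseline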

C=CCOC(=O)Cc1ccccc1
inactive: all assays above
